ChEMBL document CHEMBL5230173, “Site-directed late-stage diversification of macrocyclic nannocystins facilitating anticancer SAR and mode of action studies” (RSC Med Chem, 2023)

Columns and labels:
HCT-8 = assay: Antiproliferative activity against human HCT-8 cells assessed as inhibition of cell growth incubated for 72 hrs by CCK-8 assay; details: HCT-8, 72 h
HCT-116 [1] = assay: Antiproliferative activity against human HCT-116 cells assessed as inhibition of cell growth incubated for 72 hrs by CCK-8 assay; details: HCT-116, 72 h
MDA-MB-231 = assay: Antiproliferative activity against human MDA-MB-231 cells assessed as inhibition of cell growth incubated for 72 hrs by CCK-8 assay; details: MDA-MB-231, 72 h
HCT-116 [2] = assay: Antiproliferative activity against human HCT-116 cells assessed as inhibition of cell growth by thymidine plus proliferation assay; type: functional, cell-based
HCT-116 [3] = assay: Antiproliferative activity against human HCT-116 cells assessed as inhibition of cell growth by Celltiter-Glo luminescence assay; type: functional, cell-based
[4] = Drug uptake in human MDA-MB-231 cells incubated for 1 hrs by laser scanning confocal microscopic analysis; type: ADME, cell-based; details: mda-mb-231, 1 h, dose 0.25-2 µM
Procedure, shortened: (§1)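 MDA-MB231 cells were seeded at 6 × 10^4 on slides for 24 h in DMEM with 10% FBS. Cells were then PBS-washed twice, fixed in 4% formaldehyde for 2 min, and imaged by confocal microscopy (ex 405, em 460 nm).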

[5] = Drug uptake in human MDA-MB-231 cells at 1 uM by laser scanning confocal microscopic analysis; type: ADME, cell-based; details: mda-mb-231, 1 h, TDE = time-dependent effect, time < 60 min
Procedure, shortened: as §1

[6] = Drug uptake in human MDA-MB-231 cells measured after compound washout by laser scanning confocal microscopic analysis; type: ADME, cell-based
[7] = Drug localization in endoplasmic reticulum of human HCT-8 cells at 250 nM incubated for 8 hrs by ER-tracker red based laser scanning confocal microscopic analysis; type: ADME, cell-based; details: hct-8, 8 h, 0.25 µM
Procedure, shortened: (§2)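 HCT-8 (250 nM) and MDA-MB231 (500 nM) cells were seeded at 4 × 10^4 on slides for 24 h, then exposed to the probe for 8 h. After an HBSS wash, cells were stained with ER-Tracker Red for 20 min at 37 °C, washed twice with medium, and fixed in 4% formaldehyde for 2 min. Confocal imaging used probe ex 405/em 460 nm and tracker ex 587/em 615 nm.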

[8] = Drug localization in endoplasmic reticulum of human MDA-MB-231 cells at 500 nM incubated for 8 hrs by ER-tracker red based laser scanning confocal microscopic analysis; type: ADME, cell-based; details: mda-mb-231, 8 h, 0.5 µM
Procedure, shortened: as §2

CC[C@H](C)[C@H]1C(=O)N[C@H](COC(=O)CCC(=O)O)C(=O)N[C@@H](C(C)(C)O)C(=O)O[C@H](c2ccccc2)[C@H](C)/C=C/C=C(\C)[C@H](OC)C[C@@H]2O[C@@]2(C)C(=O)N1C
IC50 (HCT-8): 115 nM | IC50 (HCT-116 [1]): > 200 nM | IC50 (MDA-MB-231): 52.6 nM

CC[C@H](C)[C@H]1C(=O)N[C@H](COC(=O)C2=CCC2)C(=O)N[C@@H](C(C)(C)O)C(=O)O[C@H](c2ccccc2)[C@H](C)/C=C/C=C(\C)[C@H](OC)C[C@@H]2O[C@@]2(C)C(=O)N1C
IC50 (HCT-8): 2.9 nM | IC50 (HCT-116 [1]): 29.8 nM | IC50 (MDA-MB-231): 43.5 nM

CC[C@H](C)[C@H]1C(=O)N[C@H](COC(=O)/C=C/c2cc(F)cc(F)c2)C(=O)N[C@@H](C(C)(C)O)C(=O)O[C@H](c2ccccc2)[C@H](C)/C=C/C=C(\C)[C@H](OC)C[C@@H]2O[C@@]2(C)C(=O)N1C
IC50 (HCT-8): 24.9 nM | IC50 (HCT-116 [1]): 23.5 nM | IC50 (MDA-MB-231): 78.8 nM

CC[C@H](C)[C@H]1C(=O)N[C@H](COC(=O)C2CCCCC2)C(=O)N[C@@H](C(C)(C)O)C(=O)O[C@H](c2ccccc2)[C@H](C)/C=C/C=C(\C)[C@H](OC)C[C@@H]2O[C@@]2(C)C(=O)N1C
IC50 (HCT-8): 44 nM | IC50 (HCT-116 [1]): 37.7 nM | IC50 (MDA-MB-231): 20.7 nM

CCCCC(=O)OC[C@H]1NC(=O)[C@H]([C@@H](C)CC)N(C)C(=O)[C@]2(C)O[C@H]2C[C@@H](OC)/C(C)=C/C=C/[C@@H](C)[C@@H](c2ccccc2)OC(=O)[C@H](C(C)(C)O)NC1=O
IC50 (HCT-8): 18.4 nM | IC50 (HCT-116 [1]): 27.1 nM | IC50 (MDA-MB-231): 46.2 nM

CC[C@H](C)[C@H]1C(=O)N[C@H](COC(=O)/C=C/c2ccccc2)C(=O)N[C@@H](C(C)(C)O)C(=O)O[C@H](c2ccccc2)[C@H](C)/C=C/C=C(\C)[C@H](OC)C[C@@H]2O[C@@]2(C)C(=O)N1C
IC50 (HCT-8): 27.6 nM | IC50 (HCT-116 [1]): 18.7 nM | IC50 (MDA-MB-231): 45.8 nM

CC[C@H](C)[C@H]1C(=O)N[C@H](Cc2cc(Cl)c(O)c(Cl)c2)C(=O)N[C@@H](C(C)(C)O)C(=O)O[C@H](c2ccccc2)[C@H](C)/C=C/C=C(\C)[C@H](OC)C[C@@H]2O[C@@]2(C)C(=O)N1C
IC50 (HCT-116 [2]): 1.2 nM | IC50 (HCT-116 [3]): 2.6 nM | IC50 (HCT-8): 10.9 nM | IC50 (HCT-116 [1]): 4.2 nM | IC50 (MDA-MB-231): 15.2 nM

CC[C@H](C)[C@H]1C(=O)N[C@H](COC(=O)c2sc(C)nc2C)C(=O)N[C@@H](C(C)(C)O)C(=O)O[C@H](c2ccccc2)[C@H](C)/C=C/C=C(\C)[C@H](OC)C[C@@H]2O[C@@]2(C)C(=O)N1C
IC50 (HCT-8): 60.5 nM | IC50 (HCT-116 [1]): 2.9 nM | IC50 (MDA-MB-231): 20.6 nM

CC[C@H](C)[C@H]1C(=O)N[C@H](COC(C)=O)C(=O)N[C@@H](C(C)(C)O)C(=O)O[C@H](c2ccccc2)[C@H](C)/C=C/C=C(\C)[C@H](OC)C[C@@H]2O[C@@]2(C)C(=O)N1C
IC50 (HCT-8): 24.3 nM | IC50 (HCT-116 [1]): 17.5 nM | IC50 (MDA-MB-231): 17 nM

CCCCCCCCCC(=O)OC[C@H]1NC(=O)[C@H]([C@@H](C)CC)N(C)C(=O)[C@]2(C)O[C@H]2C[C@@H](OC)/C(C)=C/C=C/[C@@H](C)[C@@H](c2ccccc2)OC(=O)[C@H](C(C)(C)O)NC1=O
IC50 (HCT-8): 16.7 nM | IC50 (HCT-116 [1]): 76.6 nM | IC50 (MDA-MB-231): 97.4 nM

CC[C@H](C)[C@H]1C(=O)N[C@H](COC(=O)c2cc3ccc(N(CC)CC)cc3oc2=O)C(=O)N[C@@H](C(C)(C)O)C(=O)O[C@H](c2ccccc2)[C@H](C)/C=C/C=C(\C)[C@H](OC)C[C@@H]2O[C@@]2(C)C(=O)N1C
Drug uptake [4]: Dose-Dependent Effect | Drug uptake [5]: Tde | Drug uptake [6]: Active | Drug uptake [7]: Active | Drug uptake [8]: Active | IC50 (HCT-8): 52.3 nM | IC50 (HCT-116 [1]): 136 nM | IC50 (MDA-MB-231): 141 nM

C=CC(=O)OC[C@H]1NC(=O)[C@H]([C@@H](C)CC)N(C)C(=O)[C@]2(C)O[C@H]2C[C@@H](OC)/C(C)=C/C=C/[C@@H](C)[C@@H](c2ccccc2)OC(=O)[C@H](C(C)(C)O)NC1=O
IC50 (HCT-8): 35.5 nM | IC50 (HCT-116 [1]): 51.9 nM | IC50 (MDA-MB-231): 81.8 nM

CC[C@H](C)[C@H]1C(=O)N[C@H](COC(=O)c2ccncc2)C(=O)N[C@@H](C(C)(C)O)C(=O)O[C@H](c2ccccc2)[C@H](C)/C=C/C=C(\C)[C@H](OC)C[C@@H]2O[C@@]2(C)C(=O)N1C
IC50 (HCT-8): 57.4 nM | IC50 (HCT-116 [1]): 10.3 nM | IC50 (MDA-MB-231): 32.3 nM

CC[C@H](C)[C@H]1C(=O)N[C@H](COC(=O)c2ccccc2)C(=O)N[C@@H](C(C)(C)O)C(=O)O[C@H](c2ccccc2)[C@H](C)/C=C/C=C(\C)[C@H](OC)C[C@@H]2O[C@@]2(C)C(=O)N1C
IC50 (HCT-8): 23.4 nM | IC50 (HCT-116 [1]): 13.7 nM | IC50 (MDA-MB-231): 40.1 nM

CC[C@H](C)[C@H]1C(=O)N[C@H](COC(=O)C2CC2)C(=O)N[C@@H](C(C)(C)O)C(=O)O[C@H](c2ccccc2)[C@H](C)/C=C/C=C(\C)[C@H](OC)C[C@@H]2O[C@@]2(C)C(=O)N1C
IC50 (HCT-8): 19.6 nM | IC50 (HCT-116 [1]): 42.7 nM | IC50 (MDA-MB-231): 61.8 nM

CC[C@H](C)[C@H]1C(=O)N[C@H](CO)C(=O)N[C@@H](C(C)(C)O)C(=O)O[C@H](c2ccccc2)[C@H](C)/C=C/C=C(\C)[C@H](OC)C[C@@H]2O[C@@]2(C)C(=O)N1C
IC50 (HCT-8): 32.2 nM | IC50 (HCT-116 [1]): 37.6 nM | IC50 (MDA-MB-231): 29.4 nM
